Results reported in ChEMBL document CHEMBL1148950, “Indole glucoalkaloids from Chimarrhis turbinata and their evaluation as antioxidant agents and acetylcholinesterase inhibitors” (J Nat Prod, 2004).
Calls of active or inactive are those of the source. The rule behind the calls is not given here.

Legend:
[1] = test system: Radical scavenging activity; experiment: Antioxidant activity assessed as DPPH radical scavenging activity; assay type: functional
Method in brief: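 Radical scavenging against DPPH with rutin as the reference standard. The value is the concentration in µM needed to scavenge 50% of DPPH free radicals.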

[2] = molecular target: Acetylcholinesterase (Homo sapiens) (UniProt P22303); experiment: Inhibition of acetylcholinesterase at 1.0 uM by TLC screening assay
[3] = molecular target: Acetylcholinesterase (Homo sapiens) (UniProt P22303); experiment: Inhibition of acetylcholinesterase at 0.1 uM by TLC screening assay
Method in brief: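 TLC bioautography on silica gel. Samples in MeOH or MeOH-CH2Cl2 at 0.1 and 1.0 mM were spotted (2 µL), with physostigmine and galanthamine references at 0.1 and 0.01 µM. The plate was sprayed to saturation with 1:1 1 mM DTNB/[…] iodide in buffer, dried 5 min, then sprayed with 3 U/mL AChE. White spots on a yellow background were scored as inhibition.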

Acetylcholinesterase = molecular target: T1, Acetylcholinesterase (Rattus norvegicus, UniProt P37136); experiment: Inhibition of rat brain acetylcholinesterase by colorimetric method
T1 sequence (P37136 whole entry): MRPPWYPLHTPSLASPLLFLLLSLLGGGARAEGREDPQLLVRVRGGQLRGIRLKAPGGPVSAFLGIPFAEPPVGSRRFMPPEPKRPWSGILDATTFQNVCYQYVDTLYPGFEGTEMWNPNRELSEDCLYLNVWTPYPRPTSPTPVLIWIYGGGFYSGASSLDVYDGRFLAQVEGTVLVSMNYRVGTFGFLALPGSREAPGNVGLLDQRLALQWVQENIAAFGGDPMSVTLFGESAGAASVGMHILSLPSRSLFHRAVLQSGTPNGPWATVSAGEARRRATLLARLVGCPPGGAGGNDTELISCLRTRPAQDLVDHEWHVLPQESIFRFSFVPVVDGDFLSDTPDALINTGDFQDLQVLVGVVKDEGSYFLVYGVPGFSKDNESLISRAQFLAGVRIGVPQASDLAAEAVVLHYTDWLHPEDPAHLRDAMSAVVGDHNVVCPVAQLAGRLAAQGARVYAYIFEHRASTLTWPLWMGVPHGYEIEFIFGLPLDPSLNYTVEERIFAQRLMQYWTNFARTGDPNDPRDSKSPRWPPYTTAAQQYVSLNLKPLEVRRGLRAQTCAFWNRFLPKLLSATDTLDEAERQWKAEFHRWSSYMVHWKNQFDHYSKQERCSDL

Acetylcholinesterase (Homo sapiens), sequence (P22303 whole entry): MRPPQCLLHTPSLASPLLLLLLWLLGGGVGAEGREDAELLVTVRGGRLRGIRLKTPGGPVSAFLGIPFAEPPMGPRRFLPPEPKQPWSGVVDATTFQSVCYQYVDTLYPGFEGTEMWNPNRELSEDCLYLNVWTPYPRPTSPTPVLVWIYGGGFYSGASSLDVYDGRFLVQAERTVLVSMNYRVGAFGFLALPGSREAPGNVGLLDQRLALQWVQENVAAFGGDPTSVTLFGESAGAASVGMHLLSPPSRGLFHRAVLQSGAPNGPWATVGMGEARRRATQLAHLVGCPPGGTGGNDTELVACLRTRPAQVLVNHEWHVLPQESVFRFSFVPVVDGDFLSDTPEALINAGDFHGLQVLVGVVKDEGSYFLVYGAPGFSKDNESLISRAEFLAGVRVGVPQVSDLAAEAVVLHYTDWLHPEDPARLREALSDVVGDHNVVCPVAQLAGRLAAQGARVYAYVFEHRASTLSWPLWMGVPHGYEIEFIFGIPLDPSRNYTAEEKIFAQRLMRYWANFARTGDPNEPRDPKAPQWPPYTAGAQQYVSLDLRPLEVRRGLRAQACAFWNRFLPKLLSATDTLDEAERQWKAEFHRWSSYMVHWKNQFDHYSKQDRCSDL

SMILES	IC50 [1] [µM]	also measured
C=CC1C(CC2=NCCc3c2[nH]c2ccccc32)C(C(=O)OC)=CO[C@H]1O[C@@H]1O[C@H](CO)[C@@H](O)[C@H](O)[C@H]1O (stereo partly drawn)	55.1	
C=CC1C(C[C@@H]2NC(C(=O)O)Cc3c2[nH]c2ccccc32)C(C(=O)OC)=CO[C@H]1O[C@@H]1O[C@H](CO)[C@@H](O)[C@H](O)[C@H]1O (stereo partly drawn)	47.1	
C=CC1C(CC2=NCCc3c2[nH]c2ccccc32)C(C(=O)O)=CO[C@H]1O[C@@H]1O[C@H](CO)[C@@H](O)[C@H](O)[C@H]1O (stereo partly drawn)	52.3	
C=CC1C(Cc2nc(C(=O)O)cc3c2[nH]c2ccc(O)cc23)C(C(=O)OC)=CO[C@H]1O[C@@H]1O[C@H](CO)[C@@H](O)[C@H](O)[C@H]1O (stereo partly drawn) [CORDIFOLINE]	18.3	
C=C[C@H]1[C@H](O[C@H]2O[C@H](CO)[C@@H](O)[C@H](O)[C@H]2O)OC=C(C(=O)OC)[C@H]1Cc1nc(C(=O)O)cc2c1[nH]c1ccccc12 [DESOXYCORDIFOLINE]	49.9	Activity [2]: Active
Cc1nc(C(=O)O)cc2c1[nH]c1ccccc12 [HARMAN-3-CARBOXYLIC ACID]	45.5	
C[C@@H]1O[C@@H](OC[C@H]2O[C@@H](Oc3c(-c4ccc(O)c(O)c4)oc4cc(O)cc(O)c4c3=O)[C@H](O)[C@@H](O)[C@@H]2O)[C@H](O)[C@H](O)[C@H]1O [RUTIN]	12.3	
C=C[C@H]1[C@H](O[C@@H]2O[C@H](CO)[C@@H](O)[C@H](O)[C@H]2O)OC=C(C(=O)OC)[C@H]1C[C@@H]1NCCc2c1[nH]c1ccccc21 [STRICTOSIDINE]	56	
C=CC1C(C[C@@H]2NCCc3c2[nH]c2ccccc32)C(C(=O)O)=CO[C@H]1O[C@@H]1O[C@H](CO)[C@@H](O)[C@H](O)[C@H]1O (stereo partly drawn) [STRICTOSIDINIC ACID]	49.7	
C=C[C@H]1[C@@H](/C(=C/O)C(=O)OC)C[C@H]2c3[nH]c4ccccc4c3CCN2[C@H]1O[C@H]1O[C@@H](CO)[C@H](O)[C@@H](O)[C@@H]1O [TURBINATINE]	50.9	Activity [3]: Active; IC50 (Acetylcholinesterase): 1.86 µM
